Assay results from ChEMBL document CHEMBL4033788, “Novel Ligustrazine-Based Analogs of Piperlongumine Potently Suppress Proliferation and Metastasis of Colorectal Cancer Cells in Vitro and in Vivo” (J Med Chem, 2018).
Activity calls are given as the source filed them. The calls are words filed in the database; no cut-off is given here.

How the values were obtained:
[1] = Acute toxicity in ICR mouse assessed as survival rate at 50 mg/kg, ip administered for 14 days relative to control; type: organism-based; conditions: in vivo
HCT-116 [2] = assay: Antimetastatic activity against human HCT116 cells xenografted in BALB/c nude mouse model assessed as reduction in lung metastatic nodules at 2 to 4 mg/kg, ip administered thrice a week for 6 consecutive weeks by H and E staining-based assay; type: functional, organism-based
Summary of the method: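 BALB/c nude mice received HCT-116 cells into the tail vein, then were randomized and dosed intraperitoneally (1, 2 or 4 mg/kg) three times weekly. Body weight recorded weekly. Lungs sectioned (4 μm), H&E stained, and nodule number and area scored blinded in three sections per mouse. Nodule counts n = 4–6 per group.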

Mus musculus [3] = assay: Acute toxicity in ICR mouse assessed as mortality at 400 mg/kg, ip administered for 14 days; type: organism-based; conditions: in vivo, 336 h
Mus musculus [4] = assay: Nephrotoxicity in BALB/c nude mouse xenografted with human HCT116 cells at 2.5 to 5 mg/kg, ip administered for 21 consecutive days; type: toxicity, organism-based; conditions: in vivo
Summary of the method: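 Male BALB/c nude mice (3−5 weeks) inoculated sc with 1 × 10^7 HCT-116 cells; at tumour volume about 75 mm3 randomized (n = 8 per group) and dosed ip daily at 2.5 or 5 mg/kg for 21 consecutive days. Body weights monitored; liver, kidney, lung and heart inspected for size and morphology at sacrifice.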

HCT-116 [5] = assay: Antiproliferative activity against human HCT116 cells at 8 uM after 72 hrs by MTT assay; type: functional, cell-based
Summary of the method: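 HCT-116 cells pretreated with or without GSH (10 mM) for 1 h, washed, then treated for 72 h. Viability measured by MTT and inhibitory rates calculated. Mean ± SD of three independent experiments.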

Cc1nc(C)c(/C=C/C(=O)N2CCC=C(Cl)C2=O)nc1C
survival at 336 h [1]: 100%
Activity (HCT-116 [2]): Active
Activity (Mus musculus [3]): Toxic
Activity (Mus musculus [4]): Non-Toxic

COc1cc(/C=C/C(=O)N2CCC=CC2=O)cc(OC)c1OC [PIPLARTINE]
Activity (HCT-116 [5]): Active
